Measured values pooled from the literature.
Protocols differ between the studies behind these lines.
TYK2 JH1: Non-receptor tyrosine-protein kinase TYK2, JH1 (TYK2, Homo sapiens, UniProt P29597)
TYK2 JH2: Non-receptor tyrosine-protein kinase TYK2, JH2 (TYK2, Homo sapiens, UniProt P29597)
TYK2: Non-receptor tyrosine-protein kinase TYK2 (TYK2, Homo sapiens, UniProt P29597)

SMILES | target | effect on | action | method | tested at | endpoint | value
CN(c1nccc(-c2cnn3ncccc23)n1)C1CC1 | TYK2 JH1 | cell-free assay |  |  | 1 µM | remaining signal | 100%
CCC(=O)N[C@@H]1CC[C@H](C(=O)N(C)c2ccc(-c3nc4ccccc4o3)cc2)C1 | TYK2 JH2 | cell-free assay |  | competition with immobilised ligand | 1 µM | remaining binding | 100%
CN(CCCC(F)(F)F)c1nccc(-c2cnn3ncccc23)n1 | TYK2 | binding |  |  | 1 µM | remaining binding | 100%
CN(C)C(=O)Cn1cc(-c2nc(C3(c4ccc(-c5cnc(N)nc5)cc4)CC3)no2)cn1 | TYK2 JH2 | cell-free assay |  | competition with immobilised ligand | 1 µM | remaining binding | 90%
C[C@H]1CCN(c2nccc(-c3cnn4ncccc34)n2)C1 | TYK2 | binding |  |  | 1 µM | remaining binding | 51%
Cc1sc(C(=O)NC2COC2)cc1-n1cc(NC(=O)Nc2c(F)cccc2Cl)cn1 | TYK2 | enzyme activity | inhibitor |  | 10 µM | remaining activity | 114%
O=C(NCc1ncc(C(F)(F)F)cc1Cl)c1ccc2c(c1)C1(CCS(=O)(=O)CC1)[C@H](C1CC1)N2S(=O)(=O)c1ccc(F)cc1 | TYK2 JH2 | cell-free assay |  | competition with immobilised ligand | 1 µM | remaining binding | 79%
COc1cc2nccc(Oc3ccc(NC(=O)c4c5n(n(-c6ccc(F)cc6)c4=O)CCCC5)cc3)c2cc1OC | TYK2 | enzyme activity | inhibitor |  | 0.1 µM | inhibition | -28%
Oc1cccc(-c2nc(N3CCOCC3)c3oc4ncccc4c3n2)c1 | TYK2 | cell-free assay |  |  | 0.5 µM | remaining signal | 73.6%
c1ccc(N2CCN(Cc3nc4ccccc4[nH]3)CC2)nc1 | TYK2 JH2 | binding |  | competition with immobilised ligand | 1 µM | remaining binding | 100%
CCN(CC)CCNC(=O)c1c(C)[nH]c(/C=C2\C(=O)Nc3ccc(F)cc32)c1C | TYK2 | cell-free assay |  |  | 0.5 µM | remaining signal | 52.6%
COc1cc2ncnc(Nc3ccc(Oc4ccccc4)cc3C)c2cc1OC | TYK2 | enzyme activity | inhibitor |  | 1 µM | inhibition | 7%
Nc1ncnc2occ(-c3ccc(NC(=O)Nc4cc(C(F)(F)F)ccc4F)cc3)c12 | TYK2 JH1 | cell-free assay | inhibitor |  | 20 µM | remaining signal | 55%
COc1cc(Cl)c(C(=O)N[C@@H](CN[C@H]2CC[C@@H](N)CC2)Cc2ccc(C#N)cc2)cc1-c1ccc(CN[C@H](C)c2ccc(C)cc2)o1 | TYK2 | enzyme activity | inhibitor |  | 1 µM | remaining activity | 105%
CC/C(=N\NC(=O)NCc1cccc(O)c1)c1ccc(O)c(C)c1O | TYK2 | enzyme activity | inhibitor |  | 0.1 µM | inhibition | 7.2%
Cc1c(C(=O)O)cc(-c2ccc(C3CCNCC3)cc2)c2ccc(-c3ccc(C(F)(F)F)cc3)cc12 | TYK2 JH1 | binding |  | competition with immobilised ligand | 1 µM | remaining binding | 100%
Cc1ccc(C(=O)NCc2ccsc2)cc1C#Cc1cn(C(C)C)c2ncnc(N)c12 | TYK2 | enzyme activity | inhibitor |  | 1 µM | activity vs control | 49%
CC1CCCN1c1nccc(-c2cnn3ncccc23)n1 (stereo not shown) | TYK2 | binding |  |  | 1 µM | remaining binding | 87%
COCCOc1nc(-c2ccc(Cl)nc2)nc2c1CN(C(=O)c1ncn3ccccc13)CC2 | TYK2 JH1 | cell-free assay |  | competition with immobilised ligand | 0.1 µM | remaining binding | 100%
CC(C)(C)c1nc2c(s1)c1nc(N)ncc1c1ccc(NS(=O)(=O)c3c(F)cccc3F)c(F)c12 | TYK2 | enzyme activity | inhibitor | radiometric | 1 µM | remaining activity | 92%
Nc1nc(Nc2ccc(S(N)(=O)=O)cc2)nn1C(=O)c1c(F)cccc1F | TYK2 | cell-free assay |  |  | 0.5 µM | remaining signal | 0.878%
CCOC(=O)c1cc2cc(-c3cc(C(=O)NCc4ccc(C(=O)O)cc4)nn3C)ccc2[nH]1 | TYK2 JH1 | cell-free assay |  | competition with immobilised ligand | 0.1 µM | remaining binding | 90%
O=C(Nc1cnn(-c2csc(C(=O)NC3COC3)c2)c1)Nc1c(F)cccc1Cl | TYK2 | enzyme activity | inhibitor |  | 5 µM | remaining activity | 89.3%
CS(=O)(=O)Nc1cccc(-c2csc(NC(=O)CSc3nc4nccnc4c(=O)n3CCc3ccccc3)n2)c1 | TYK2 | enzyme activity | inhibitor |  | 10 µM | inhibition | -1%
F[C@@H]1CCN(c2nccc(-c3cnn4ncccc34)n2)C1 | TYK2 JH1 | cell-free assay |  | competition with immobilised ligand | 1 µM | remaining binding | 100%
CCCS(=O)(=O)Nc1ccc(F)c(C(=O)c2c[nH]c3ncc(-c4ccc(Cl)cc4)cc23)c1F | TYK2 | enzyme activity | inhibitor |  | 1 µM | inhibition | < 10%
CN([C@@H]1CCc2c(CC(=O)O)c3ccccc3n2C1)S(=O)(=O)c1ccc(F)cc1 | TYK2 JH1 | cell-free assay |  | competition with immobilised ligand | 1 µM | remaining binding | 100%
N[C@@H]1CCN(c2nccc(-c3cnn4ncccc34)n2)C1 | TYK2 | binding |  |  | 1 µM | remaining binding | 100%
